Measured values of several laboratories.
Each line is one published result; the experiments were not run side by side.
Target: Delta-type opioid receptor (OPRD1, Homo sapiens, UniProt P41143)

The Ki of `C[C@@H](NC(=O)[C@@H](N)Cc1ccc(O)cc1)C(=O)NCC(=O)N[C@@H](Cc1ccc(Cl)cc1)C(=O)N(C)CCC[C@@]1(c2ccc(F)cc2)OCc2cc(C#N)ccc21` is reported as 1.6 nM (cell-free assay).
The Ki of `Cc1cc(O)cc(C)c1C[C@H](N)C(=O)N1Cc2ccccc2C[C@H]1C(=O)NCC(=O)NCc1ccc([N+](=O)[O-])cc1` is reported as 0.39 nM (ligand displacement; radioligand; cell membranes).
The Ki of `C[C@@H](NC(=O)[C@@H](N)Cc1ccc(O)cc1)C(=O)NCC(=O)N[C@H](CC(=O)NNC(=O)C[C@H](Cc1ccccc1)NC(=O)CNC(=O)[C@@H](C)NC(=O)[C@@H](N)Cc1ccc(O)cc1)Cc1ccccc1` is reported as 0.72 nM (ligand displacement; radioligand).
The Ki of `CC(=O)Nc1ccccc1-c1cnc2c(c1)C[C@@]1(OCCCc3ccccc3)[C@H]3Cc4ccc(O)c5c4[C@@]1(CCN3CC1CC1)[C@H]2O5` is reported as greater than 3330 nM (ligand displacement; radioligand; cell membranes).
The Ki of `Cc1cc(O)cc(C)c1C[C@H](N)C(=O)N[C@H](C)C(=O)NCC(=O)N[C@@H](Cc1ccc(Cl)cc1)C(=O)N(C)CCC[C@@]1(c2ccc(F)cc2)OCc2cc(C#N)ccc21` is reported as 4 nM (cell-free assay).
The Ki of `Cc1ccc(CNC(=O)CNC(=O)[C@@H]2Cc3ccccc3CN2C(=O)[C@@H](N)Cc2c(C)cc(O)cc2C)cc1` is reported as 0.31 nM (ligand displacement; radioligand; cell membranes).
For `Cc1cc(F)ccc1/N=N/C(=O)NCC1(N(C)C)CCCCC1`, the Ki was 12000 nM (cell-free assay).
For `CCCCC/C=C\C/C=C\C/C=C\C/C=C\CCCC(=O)O`, the Ki was 4800 nM (ligand displacement; radioligand; cell membranes).
For `Cc1cc(/N=N/C(=O)NCC2(N(C)C)CCCCC2)ccc1F`, the Ki was 30000 nM (cell-free assay).
With `C[N+]1(C)CCC(=C(c2ccccc2)c2ccccc2)CC1` the Ki was 14000 nM (cell-free assay).
With `C[C@@H](NC(=O)[C@@H](N)Cc1ccc(O)cc1)C(=O)NCC(=O)N[C@@H](Cc1ccccc1)C(=O)N(C)CCC[C@@]1(c2ccc(F)cc2)OCc2cc(C#N)ccc21` the Ki was 57 nM (cell-free assay).
With `Cc1cc(O)cc(C)c1C[C@H](N)C(=O)N1Cc2ccccc2C[C@H]1C(=O)NCC(=O)NCc1ccc(N)cc1` the Ki was 2 nM (ligand displacement; radioligand; cell membranes).
`CCCCCCCCC[C@@H]1CC(=O)NCC(=O)N[C@H](Cc2ccc(O)cc2)C(=O)NCC(=O)N[C@@H](Cc2ccccc2)C(=O)O1` has a Ki of 21000 nM (ligand displacement; radioligand).
